Test results reported in ChEMBL document CHEMBL1157639, “Identification of inhibitors of drug-resistant Candida albicans strains from a library of bicyclic peptidomimetic compounds” (2010).

Experiments:
[1] = target: Secreted aspartic protease 2 (Candida albicans) (UniProt P0CS83); test: Inhibition of Candida albicans SAP2 at 10 uM by spectrophotometry
In short: (§1)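 Sample was mixed with 1% (w/v) BSA substrate in 50 mM sodium citrate, pH 3.2, plus SAP2 protease (1 μg/mL stock solution) and incubated 30 min at 37 °C. The reaction was stopped with 10% TCA, kept 30 min on ice, and centrifuged; supernatant A280 was read. Percent inhibition was taken from ΔOD, with control proteinase minus proteinase plus pepstatin A set as 100%.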

[2] = target: Secreted aspartic protease 2 (Candida albicans) (UniProt P0CS83); test: Inhibition of Candida albicans SAP2 at 10 uM by spectrophotometry relative to pepstatin A; in short: as §1

Secreted aspartic protease 2 (Candida albicans), sequence (P0CS83 57-398 limits assumed): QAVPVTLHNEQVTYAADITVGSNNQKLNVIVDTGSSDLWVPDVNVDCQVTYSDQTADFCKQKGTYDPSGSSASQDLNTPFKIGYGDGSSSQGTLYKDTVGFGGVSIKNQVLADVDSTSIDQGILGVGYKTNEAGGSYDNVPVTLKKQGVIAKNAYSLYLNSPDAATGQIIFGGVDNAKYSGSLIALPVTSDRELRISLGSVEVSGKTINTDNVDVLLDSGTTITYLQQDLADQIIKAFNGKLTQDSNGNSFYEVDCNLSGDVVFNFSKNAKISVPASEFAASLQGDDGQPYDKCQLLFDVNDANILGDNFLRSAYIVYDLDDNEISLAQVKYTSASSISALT

SMILES	inhibition [1]	inhibition [2]
CCOC(=O)C1CCN(C(=O)[C@@H]2O[C@@]3(c4ccccc4)CN(C(c4ccccc4)c4ccccc4)C[C@@H]2O3)CC1	6%	23%
CNC(=O)[C@@H]1O[C@@H]2O[C@H]1C(=O)N(Cc1ccccc1)[C@H]2Cc1ccccc1	29%	87%
CN(CCN)C(=O)[C@@H]1O[C@@]2(c3ccccc3)CN(C(c3ccccc3)c3ccccc3)C[C@@H]1O2	6%	23%
O=C(NC1CCCCC1)[C@@H]1O[C@@H]2O[C@H]1C(=O)N(Cc1ccccc1)[C@H]2Cc1ccccc1	36%	73%
CCCNC(=O)[C@@H]1O[C@@H]2O[C@H]1C(=O)N(Cc1ccccc1)[C@H]2Cc1ccccc1	36%	73%
CC(C)CCNC(=O)[C@@H]1O[C@H]2CN(Cc3ccccc3)C[C@@H]1O2	3%	13%
CC(NC(=O)[C@@H]1O[C@H]2CN(Cc3ccccc3)C(=O)[C@@H]1O2)c1ccccc1 (stereo partly specified)	22%	87%
C#CCNC(=O)[C@@H]1O[C@@H]2O[C@H]1C(=O)N(Cc1ccccc1)[C@H]2Cc1ccccc1	8%	42%
O=C([C@@H]1O[C@@H]2O[C@H]1C(=O)N(Cc1ccccc1)[C@H]2Cc1ccccc1)N1CCN(CCO)CC1	13%	40%
CCCCCNC(=O)[C@@H]1O[C@H]2CN(Cc3ccccc3)C(=O)[C@@H]1O2	22%	87%
CCCNC(=O)[C@@H]1O[C@@]2(c3ccccc3)CN(C(c3ccccc3)c3ccccc3)C[C@@H]1O2	3%	12%
CCOC(=O)C1CCN(C(=O)[C@@H]2O[C@@H]3O[C@H]2C(=O)N(Cc2ccccc2)[C@H]3Cc2ccccc2)CC1	17%	87%
O=C([C@@H]1O[C@H]2CN(Cc3ccccc3)C[C@@H]1O2)N1CCCCC1	2%	6%
CC(C)C[C@@H](CO)NC(=O)[C@@H]1O[C@@H]2O[C@H]1C(=O)N(Cc1ccccc1)[C@H]2Cc1ccccc1	17%	87%
CN(CCN)C(=O)[C@@H]1O[C@H]2CN(Cc3ccccc3)C[C@@H]1O2	2%	6%
O=C(NCC(F)(F)F)[C@@H]1O[C@@]2(c3ccccc3)CN(C(c3ccccc3)c3ccccc3)C[C@@H]1O2	3%	12%
O=C(NC1CCCCC1)[C@@H]1O[C@@]2(c3ccccc3)CN(C(c3ccccc3)c3ccccc3)C(=O)[C@@H]1O2	0%	0%
O=C(NC1CC1)[C@@H]1O[C@H]2CN(Cc3ccccc3)C[C@@H]1O2	3%	13%
O=C([C@@H]1O[C@H]2CN(Cc3ccccc3)C[C@@H]1O2)N1CCOCC1	2%	6%
C#CCNC(=O)[C@@H]1O[C@H]2CN(Cc3ccccc3)C[C@@H]1O2	3%	13%
CC(C)CCNC(=O)[C@@H]1O[C@@H]2O[C@H]1C(=O)N(Cc1ccccc1)[C@H]2Cc1ccccc1	29%	87%
CCCNC(=O)[C@@H]1O[C@H]2CN(Cc3ccccc3)C[C@@H]1O2	3%	13%
CCCCNC(=O)[C@@H]1O[C@@]2(c3ccccc3)CN(C(c3ccccc3)c3ccccc3)C[C@@H]1O2	3%	12%
CCCCNC(=O)[C@@H]1O[C@@H]2O[C@H]1C(=O)N(Cc1ccccc1)[C@H]2Cc1ccccc1	8%	42%

SMILES	inhibition [1]	inhibition [2]
CCOC(=O)N1CCN(C(=O)[C@@H]2O[C@@H]3O[C@H]2C(=O)N(Cc2ccccc2)[C@H]3Cc2ccccc2)CC1	17%	87%
NC(=O)C1O[C@H]2CN(Cc3ccccc3)C(=O)[C@@H]1O2 (single isomer, unassigned)	4%	18%
C#CCNC(=O)[C@@H]1O[C@@]2(c3ccccc3)CN(C(c3ccccc3)c3ccccc3)C[C@@H]1O2	3%	12%
O=C(NCC(F)(F)F)[C@@H]1O[C@@H]2O[C@H]1C(=O)N(Cc1ccccc1)[C@H]2Cc1ccccc1	8%	42%
CC(NC(=O)[C@@H]1O[C@@H]2O[C@H]1C(=O)N(Cc1ccccc1)[C@H]2Cc1ccccc1)c1ccccc1 (stereo partly specified)	8%	42%
CCCCNC(=O)[C@@H]1O[C@H]2CN(Cc3ccccc3)C(=O)[C@@H]1O2	4%	18%
CCOC(=O)N1CCN(C(=O)[C@@H]2O[C@@]3(c4ccccc4)CN(C(c4ccccc4)c4ccccc4)C(=O)[C@@H]2O3)CC1	5%	19%
O=C(NCc1ccccc1)[C@@H]1O[C@H]2CN(Cc3ccccc3)C(=O)[C@@H]1O2	4%	18%
CNC(=O)[C@@H]1O[C@H]2CN(Cc3ccccc3)C(=O)[C@@H]1O2	4%	18%
O=C([C@@H]1O[C@@H]2O[C@H]1C(=O)N(Cc1ccccc1)[C@H]2Cc1ccccc1)N1CCSCC1	13%	40%
O=C([C@@H]1O[C@@]2(c3ccccc3)CN(C(c3ccccc3)c3ccccc3)C[C@@H]1O2)N1CCSCC1	6%	23%
CCCCCCNC(=O)[C@@H]1O[C@@H]2O[C@H]1C(=O)N(Cc1ccccc1)[C@H]2Cc1ccccc1	8%	42%
O=C([C@@H]1O[C@@H]2O[C@H]1C(=O)N(Cc1ccccc1)[C@H]2Cc1ccccc1)N1CCOCC1	13%	40%
O=C([C@@H]1O[C@@]2(c3ccccc3)CN(C(c3ccccc3)c3ccccc3)C(=O)[C@@H]1O2)N1CCN(CCO)CC1	5%	19%
CCCCCNC(=O)[C@@H]1O[C@@]2(c3ccccc3)CN(C(c3ccccc3)c3ccccc3)C(=O)[C@@H]1O2	0%	0%
O=C([C@@H]1O[C@@]2(c3ccccc3)CN(C(c3ccccc3)c3ccccc3)C(=O)[C@@H]1O2)N1CCOCC1	5%	19%
O=C(NC1CC1)[C@@H]1O[C@@H]2O[C@H]1C(=O)N(Cc1ccccc1)[C@H]2Cc1ccccc1	29%	87%
CC(C)CNC(=O)[C@@H]1O[C@H]2CN(Cc3ccccc3)C(=O)[C@@H]1O2	4%	18%
O=C(NCC(F)(F)F)[C@@H]1O[C@H]2CN(Cc3ccccc3)C(=O)[C@@H]1O2	22%	87%
CC(NC(=O)[C@@H]1O[C@@]2(c3ccccc3)CN(C(c3ccccc3)c3ccccc3)C(=O)[C@@H]1O2)c1ccccc1 (stereo partly specified)	0%	0%
CCOC(=O)C1CCN(C(=O)[C@@H]2O[C@@]3(c4ccccc4)CN(C(c4ccccc4)c4ccccc4)C(=O)[C@@H]2O3)CC1	5%	19%
O=C([C@@H]1O[C@@]2(c3ccccc3)CN(C(c3ccccc3)c3ccccc3)C[C@@H]1O2)N1CCCCC1	6%	23%
O=C([C@@H]1O[C@H]2CN(Cc3ccccc3)C[C@@H]1O2)N1CCSCC1	2%	6%
COC(=O)[C@H](CC(C)C)N1C[C@@]2(C)O[C@H](C(=O)N3CCN(Cc4ccccc4)CC3)[C@H](O2)C1=O	28%	57%
